Data set [1] deals with Cholesterol 7-alpha-hydroxylase (Cytochrome P450 7A1) (Mus musculus, UniProt Q64505). Put plainly: In vitro percent Cholesterol 7-alpha-hydroxylase activity in mouse CF1 liver microsomes at 200 uM. The conditions noted are these: read-out: Control. Also noted: species or system Microsome. The essentials:
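Mouse liver enzymes assayed in vitro on 10% homogenates of CF1 male mouse liver, with test drug added at 50–200 μM. Each enzyme follows a published procedure. Protein is measured by Lowry. Activity is given as % of untreated control (X ± SD, N = 6).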
(Microsomes from liver hold many membrane-bound enzymes, among them those of drug oxidation.)

In data set [2] the target is T1, 3-hydroxy-3-methylglutaryl-coenzyme A reductase (Mus musculus) (UniProt Q01237).
T1 sequence (whole entry): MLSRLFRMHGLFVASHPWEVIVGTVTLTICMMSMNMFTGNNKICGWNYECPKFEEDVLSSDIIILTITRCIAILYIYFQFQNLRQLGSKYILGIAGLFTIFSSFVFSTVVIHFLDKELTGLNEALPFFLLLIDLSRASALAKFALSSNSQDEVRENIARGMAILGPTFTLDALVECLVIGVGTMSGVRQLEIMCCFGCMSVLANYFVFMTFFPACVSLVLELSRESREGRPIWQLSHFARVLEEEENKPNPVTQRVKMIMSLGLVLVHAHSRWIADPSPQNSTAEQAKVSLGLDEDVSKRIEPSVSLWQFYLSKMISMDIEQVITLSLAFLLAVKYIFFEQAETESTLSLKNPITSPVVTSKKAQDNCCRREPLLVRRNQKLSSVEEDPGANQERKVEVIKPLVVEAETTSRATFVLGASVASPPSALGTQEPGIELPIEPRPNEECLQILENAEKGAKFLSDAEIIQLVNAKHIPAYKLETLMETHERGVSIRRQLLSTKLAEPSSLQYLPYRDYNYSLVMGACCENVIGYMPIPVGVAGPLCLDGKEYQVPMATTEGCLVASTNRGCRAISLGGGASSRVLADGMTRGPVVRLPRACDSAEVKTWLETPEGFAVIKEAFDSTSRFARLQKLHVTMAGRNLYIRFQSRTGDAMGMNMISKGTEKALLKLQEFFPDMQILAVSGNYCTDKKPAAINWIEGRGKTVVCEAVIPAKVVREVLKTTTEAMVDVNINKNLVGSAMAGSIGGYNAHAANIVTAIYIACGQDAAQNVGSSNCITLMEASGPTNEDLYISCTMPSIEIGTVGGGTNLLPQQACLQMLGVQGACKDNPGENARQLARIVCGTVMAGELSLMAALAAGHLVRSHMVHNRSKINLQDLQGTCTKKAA
Put plainly: In Vitro evaluation for the CF1 liver enzyme activity on HMG CoA reductase at concentration 200 uM. The essentials:
(§1)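 Liver was taken from CF1 male mice and made into 10% homogenates, which were incubated with test compound at 50, 100 or 200 µM. Each enzyme was assayed by its literature method, and protein was measured by Lowry. N = 6. Activity is expressed as % of untreated control ± SD.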

The subject of data set [3] is Mus musculus. Put plainly: Compound was evaluated for the hypolipidemic activity in CF1 male mice at a dose of 10 mg/kg orally for Serum cholesterol at 16th day. Conditions: route oral. The format is functional. The essentials:
(§2)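 CF1 male mice received the agent orally in 1% CMC at 10–60 mg/kg per day. Tail-vein blood was taken on days 9 and 16. Serum cholesterol was measured by modified Liebermann–Burchard on duplicate 25-µL samples, and serum triglyceride on day 16 in duplicate 50-µL samples. Values are % of vehicle control, mean ± SD, N = 6; Student's t test.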

The test system of data set [4] is Mus musculus. Put plainly: Compound was evaluated for the hypolipidemic activity in CF1 male mice at a dose of 40 mg/kg orally for Serum triglyceride at 16th day. It counts as functional. Conditions: route oral. The essentials:
as §2

The target of data set [5] is T2, Sterol O-acyltransferase 1 (Mus musculus) (UniProt Q61263).
T2 sequence (whole entry): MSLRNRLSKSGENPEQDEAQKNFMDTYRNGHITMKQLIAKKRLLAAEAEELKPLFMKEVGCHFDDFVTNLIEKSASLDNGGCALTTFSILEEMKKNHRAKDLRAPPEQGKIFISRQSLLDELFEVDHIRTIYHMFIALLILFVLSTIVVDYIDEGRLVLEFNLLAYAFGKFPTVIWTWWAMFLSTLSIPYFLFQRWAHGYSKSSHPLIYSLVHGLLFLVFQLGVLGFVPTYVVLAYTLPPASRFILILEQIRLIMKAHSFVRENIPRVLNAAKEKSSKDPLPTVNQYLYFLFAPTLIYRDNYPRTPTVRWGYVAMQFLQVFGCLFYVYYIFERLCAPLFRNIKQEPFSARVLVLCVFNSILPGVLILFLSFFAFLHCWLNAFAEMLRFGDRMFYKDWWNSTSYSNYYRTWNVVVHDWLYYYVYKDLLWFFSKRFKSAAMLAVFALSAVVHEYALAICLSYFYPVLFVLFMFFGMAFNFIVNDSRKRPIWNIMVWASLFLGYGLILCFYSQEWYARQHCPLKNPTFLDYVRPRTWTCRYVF
Put plainly: In Vitro evaluation for the CF1 liver enzyme activity on Acyl cholesterol acyltransferase at concentration 200 uM. It counts as functional, tissue-based. The essentials:
as §1

Data set [6] relates to Rattus norvegicus. Put plainly: Compound was evaluated for the hypolipidemic activity at 20 mg/kg per day orally for 14 days on neutral lipids content in rat feces. It counts as functional. Conditions: route oral. The essentials:
(§3)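 Male Sprague–Dawley rats were dosed orally for 14 days. Liver, small intestine and a 24-h fecal collection were lipid-extracted. Extracts were assayed for cholesterol (modified Liebermann–Burchard), triglyceride (enzymatic kit), neutral lipids, phospholipids and protein. Values are % of 1% CMC vehicle control, mean ± SD, N = 6.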

Data set [7] deals with Rattus norvegicus. Put plainly: Compound was evaluated for the hypolipidemic activity at 20 mg/kg per day orally for 14 days on protein content in rat HDL. The conditions noted are these: route oral. The format is functional. The essentials: (§4)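 Male Sprague–Dawley rats (~300 g) were dosed orally each day. Blood was drawn from the abdominal vein. Lipoprotein fractions (chylomicron, VLDL, LDL, HDL) were separated by the Hatch–Lees and Havel methods. Each fraction was assayed for cholesterol, triglyceride (enzymatic kit), neutral lipids, phospholipids and Lowry protein. Values are % of 1% CMC vehicle control, N = 6.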

The test system of data set [8] is Rattus norvegicus. Put plainly: Compound was evaluated for the hypolipidemic activity at 20 mg/kg per day orally for 14 days on protein content in rat lipoprotein chylomicron. The format is functional. Conditions: route oral. The essentials: as §4
In data set [9] the test system is Rattus norvegicus. Put plainly: Compound was evaluated for the hypolipidemic activity at 20 mg/kg per day orally for 14 days on cholesterol content in rat feces. The format is functional. The conditions noted are these: route oral. The essentials: as §3
In data set [10] the test system is Rattus norvegicus. Put plainly: Compound was evaluated for the hypolipidemic activity at 20 mg/kg per day orally for 14 days on lipid content in rat feces. It counts as functional. Conditions: route oral. The essentials:
as §3

The subject of data set [11] is Rattus norvegicus. Put plainly: Compound was evaluated for the hypolipidemic activity at 20 mg/kg per day orally for 14 days on triglycerides content in rat HDL. It counts as functional. The conditions noted are these: route oral. The essentials:
as §4

For data set [12], the system named is Rattus norvegicus. Put plainly: Compound was evaluated for the hypolipidemic activity at 20 mg/kg per day orally for 14 days on triglycerides content in rat LDL. The format is functional. Conditions: route oral. The essentials:
as §4

Data set [13] deals with Rattus norvegicus. Put plainly: Compound was evaluated for the hypolipidemic activity at 20 mg/kg per day orally for 14 days on triglycerides content in rat lipoprotein chylomicron; p</=0.001. The format is functional. The conditions noted are these: route oral. The essentials:
as §4

Data set [14] deals with Rattus norvegicus. Put plainly: Compound was evaluated for the hypolipidemic activity at 20 mg/kg per day orally for 14 days on phospholipids content in rat HDL. It counts as functional. The conditions noted are these: route oral. The essentials: as §4

Chain of Cholesterol 7-alpha-hydroxylase (Cytochrome P450 7A1) (Q64505 whole entry): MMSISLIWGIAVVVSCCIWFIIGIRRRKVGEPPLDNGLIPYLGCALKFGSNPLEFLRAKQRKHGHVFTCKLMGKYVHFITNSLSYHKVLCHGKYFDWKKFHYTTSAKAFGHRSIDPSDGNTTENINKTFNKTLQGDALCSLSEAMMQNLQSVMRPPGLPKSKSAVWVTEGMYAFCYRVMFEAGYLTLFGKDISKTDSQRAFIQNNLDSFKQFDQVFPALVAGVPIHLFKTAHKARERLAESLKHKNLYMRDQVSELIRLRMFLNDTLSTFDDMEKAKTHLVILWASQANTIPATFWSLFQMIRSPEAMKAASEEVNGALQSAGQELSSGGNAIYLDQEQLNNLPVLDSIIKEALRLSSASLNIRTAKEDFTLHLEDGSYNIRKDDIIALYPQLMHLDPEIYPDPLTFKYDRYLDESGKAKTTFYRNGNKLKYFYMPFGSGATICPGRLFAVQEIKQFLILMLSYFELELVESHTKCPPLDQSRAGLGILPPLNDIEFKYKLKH

`COc1ccc(C2C(=O)c3ccccc3C2=O)cc1` [ANISINDIONE]: in [1], the activity at 200 µM came out at 113%. Moreover, the Control in [2] was determined as 105%; with Mus musculus [3] it was 63%; with Mus musculus [4], 73%; in [5] it was 60%; with Rattus norvegicus [6] it was 101%; with Rattus norvegicus [7] it was 107%. Further, the Control with Rattus norvegicus [8] worked out at 118%; in the data set with Rattus norvegicus [9], 187%; with Rattus norvegicus [10], 103%; in the data set with Rattus norvegicus [11], 59%; with Rattus norvegicus [12] it was 40%; with Rattus norvegicus [13] it was 72%. In the data set on Rattus norvegicus [14], the Control stood at 87%.

Values taken from ChEMBL document CHEMBL1123129, “Hypolipidemic activity of indan-1,3-dione derivatives in rodents” (J Med Chem, 1985).
